# Assay results from different studies.
# Cell line: HT-29
SMILES,assay,setting,IC50
COc1c2c(cc3c1OCO3)[C@]13C=C[C@H](OC)C[C@H]1N(C2)C[C@H]3OC(=O)c1cccc(C)c1,"cell growth or viability, WST-1",,> 10 µM
Cc1occc(=O)c1[O-].[Cl-].[W+4].c1cc[cH-]c1.c1cc[cH-]c1,"cell growth or viability, MTT",,540 µM
C#C[C@@]1(O)[C@@H](COP(=O)(O)OC[C@H]2O[C@@H](n3cc(F)c(=O)[nH]c3=O)C[C@@H]2O)O[C@@H](n2ccc(N)nc2=O)[C@@H]1O,"cell growth or viability, SRB",72 h,0.0054 µM
COc1ccc(C(=O)O[C@@H]2CN3Cc4c(cc5c(c4OC)OCO5)[C@@]24C=C[C@H](OC)C[C@@H]34)cc1,"cell growth or viability, WST-1",,> 10 µM
CC(=O)c1cccc(/N=N/c2cc(/C=C/C(=O)O)ccc2O)c1,"cell growth or viability, MTT",,> 50 µM
CN1C(=O)/C(=N\NC(=O)c2cc3ccccc3[nH]2)c2cc(Br)ccc21,cell growth or viability,,3.68 µM
CC(=O)O[C@H]1C(=O)[C@@]2(C)[C@H]([C@H](OC(=O)c3ccccc3)[C@]3(O)C[C@H](OC(=O)[C@H](O)[C@@H](NC(=O)c4ccccc4)c4ccccc4)C(C)=C1C3(C)C)[C@]1(OC(C)=O)CO[C@@H]1C[C@@H]2O,"cell growth or viability, fluorescence",72 h,0.0035 µM
O=C(O)/C=C/c1ccc(O)cc1,"cell growth or viability, MTT",,> 50 µM
COc1ccc2c(c1)/C(=N/NC(=O)c1cc3ccccc3[nH]1)C(=O)N2,cell growth or viability,,> 30 µM
O=c1cc(CO)occ1[O-].[Cl-].[W+4].c1cc[cH-]c1.c1cc[cH-]c1,"cell growth or viability, MTT",,200 µM
CCN(CC)CCNC(=O)c1c(C)[nH]c(/C=C2\C(=O)Nc3ccc(F)cc32)c1C,cell growth or viability,,10.1 µM
CC[C@H](C)C(=O)O[C@H]1CCC=C2C=C[C@H](C)[C@H](CC[C@@H]3C[C@@H](O)CC(=O)O3)[C@H]21,"cell growth or viability, SRB",72 h,0.07 µg/mL
CC(=O)c1cccc(N=Nc2c(C(=O)O)cc(O)c(O)c2O)c1,"cell growth or viability, MTT",,10.2 µM
CCCCCCCCCCCC(=O)Oc1c(C)c(O)c(C(=O)/C=C/c2ccccc2)c(OC)c1C,"cell growth or viability, SRB",72 h,> 50 µM
CC(C)n1c(/C=C/C(O)CC(O)CC(=O)O)c(-c2ccc(F)cc2)c2ccccc21 (stereo not drawn),"cell growth or viability, SRB",72 h,1.67 µg/mL
O=C(O)/C=C/c1ccc(O)c(O)c1,"cell growth or viability, MTT",,4.3 µM
CCC[C@H](Nc1nc(-c2ccc(NC(=O)NCC)c(OC)c2)ncc1C)c1cccnc1,"cell growth or viability, fluorescence",72 h,0.0393 µM
O=C1Nc2ccc(Cl)cc2/C1=N/NC(=O)c1cc2ccccc2[nH]1,cell growth or viability,,> 30 µM
COc1cc(Nc2nccc(-c3cnn4nc(OC)ccc34)n2)cc(C(F)(F)F)c1,"cell growth or viability, ATP luminescence",,0.33 µM
NCCC(=O)Nc1ccc(-n2nc(C(F)(F)F)cc2-c2ccc3c(c2)oc2ccccc23)cc1,"cell growth or viability, MTT",24 h,7.2 µg/mL
COc1cccc(C(=O)O[C@@H]2CN3Cc4c(cc5c(c4OC)OCO5)[C@@]24C=C[C@H](OC)C[C@@H]34)c1,"cell growth or viability, WST-1",,> 10 µM
O=C1Nc2ccc(Br)cc2/C1=N/NC(=O)c1cc2ccccc2[nH]1,cell growth or viability,,21.9 µM
COc1ccc(-c2cc3nccn3c(Nc3ncccc3C(N)=O)n2)cc1OC,IL-8 release,24 h,> 2.56 µM
O=C1Nc2ccc(F)cc2/C1=N/NC(=O)c1cc2ccccc2[nH]1,cell growth or viability,,> 30 µM
C#Cc1cc(Nc2nccc(Oc3ccc(NC(=O)Nc4cc(C(C)(C)C)nn4-c4ccc(C)cc4)c4ccccc34)n2)cc(C(=O)NCCOCCOCCOC)c1,IL-8 release,24 h,0.0018 µM
CN1C(=O)/C(=N\NC(=O)c2cc3ccccc3[nH]2)c2ccccc21,cell growth or viability,,12.9 µM
NCC(=O)Nc1ccc(-n2nc(C(F)(F)F)cc2-c2ccc3c(c2)Nc2ccccc2S3)cc1,"cell growth or viability, MTT",24 h,6.2 µg/mL
